In ChEMBL document CHEMBL4699465, “Isolation of Isotrichophycin C and Trichophycins G-I from a Collection of Trichodesmium thiebautii” (J Nat Prod, 2020):

system: N2a; assay: Cytotoxicity against mouse Neuro-2a cells assessed as reduction in cell viability incubated for 72 hrs by MTT assay; format: functional, cell-based
Outline: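 Murine neuroblastoma neuro-2A cells were tested over a range of concentrations, with four technical replicates per concentration. Each assay was run in triplicate. Doxorubicin served as the positive control. EC50 was taken from concentration–viability curves.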

SMILES	EC50 [µM]
C#CCCCCC/C(=C/Cl)CC[C@H](O)/C=C(\C)[C@H](O)CC=C	> 50
COC1=CC(=O)O[C@@H]([C@H](C)C[C@H](C)CC[C@@H](O)C/C(=C/Cl)Cc2ccccc2)C1	15
C[C@H](CC[C@@H](O)C/C(=C/Cl)CCCC#CBr)C[C@@H](C)[C@@H](O)C/C=C/Cl	> 100
C[C@H](CC[C@@H](O)C/C(=C/Cl)Cc1ccccc1)C[C@@H](C)[C@@H](O)C/C=C/Cl	24
C#CCCC/C(=C/Cl)C[C@H](O)CC[C@@H](C)C[C@@H](C)[C@H](O)CCCC[C@@H](C)[C@H](O)CC=C	12
C[C@H](CC[C@@H](O)C/C(=C\Cl)Cc1ccccc1)C[C@@H](C)[C@@H](O)C/C=C/Cl	13
CC(=O)O[C@H](CC[C@@H](C)C[C@@H](C)[C@H](C/C=C/Cl)OC(C)=O)C/C(=C\Cl)Cc1ccccc1	> 100
C=CC[C@@H](OC(C)=O)[C@H](C)CCCC[C@@H](OC(C)=O)[C@H](C)C[C@H](C)CC[C@H](C/C(=C\Cl)Cc1ccccc1)OC(C)=O	> 100
COc1cccc2c1C(=O)c1c(O)c3c(c(O)c1C2=O)C[C@@](O)(C(=O)CO)C[C@@H]3O[C@H]1C[C@H](N)[C@H](O)[C@H](C)O1 [DOXORUBICIN]	127
C=CC[C@@H](O)[C@H](C)CCCC[C@@H](O)[C@H](C)C[C@H](C)CC[C@@H](O)C/C(=C\Cl)Cc1ccccc1	6.5
C=CC[C@H](O)[C@H](C)C[C@H](C)CC[C@@H](O)C/C(=C\Cl)Cc1ccccc1	8.4
C#CCCC/C(=C\Cl)C[C@H](O)CC[C@@H](C)C[C@@H](C)[C@@H](O)C/C=C/Cl	40
COC1=CC(=O)O[C@@H]([C@H](C)C[C@H](C)CC(C)=O)C1	> 100
C=CC[C@@H](O)/C(C)=C/[C@@H](O)CC/C(=C\Cl)Cc1ccccc1	> 50
CCC(=O)N(C)CCC/C(=C\Cl)C/C=C(\C)C[C@@H](C)C[C@@H](C)[C@H]1CC(OC)=CC(=O)O1	14
